Data taken from ChEMBL document CHEMBL1124362, “Synthesis of methotrexate-antibody conjugates by regiospecific coupling and assessment of drug and antitumor activities” (J Med Chem, 1989).
≈ marks a conversion by molar mass, not a printed value. Each block holds one compound with its values, some of them ahead of it.

Tests used:
Dihydrofolate reductase = biological target: T1, Dihydrofolate reductase (Bos taurus, UniProt P00376); experiment: Concentration required for inhibition of beef liver dihydrofolate reductase
T1 sequence (P00376 whole entry): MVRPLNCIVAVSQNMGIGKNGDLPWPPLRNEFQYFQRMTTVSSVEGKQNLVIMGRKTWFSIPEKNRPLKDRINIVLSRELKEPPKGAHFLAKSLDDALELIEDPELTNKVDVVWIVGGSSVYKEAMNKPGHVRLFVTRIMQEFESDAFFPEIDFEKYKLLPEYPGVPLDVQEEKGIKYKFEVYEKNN

CAKI-1 [1] = experiment: Inhibition of colony formation of Caki-1 cells by MTX; assay type: functional, cell-based; conditions: Homo sapiens
In short: (§1)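 Single-cell suspensions (>99% trypan blue-excluding) of M21 melanoma or Caki-1 renal carcinoma cells, 1 × 10⁶ cells/mL in McCoy's medium with 15% dialyzed FCS, exposed 6 h at 37 °C to agent, washed three times, plated in 0.3% agar over 0.5% agar base (10⁴ cells/plate). Incubated at 37 °C, 5% CO₂. Colonies >30 cells counted visually at 14 days, three plates per concentration.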

CAKI-1 [2] = experiment: Inhibition of colony formation of Caki-1 cells by amide-linked conjugate (regiospecific coupling) of MTX and Dal K-20; assay type: functional, cell-based; conditions: Homo sapiens; in short: as §1
CAKI-1 [3] = experiment: Inhibition of colony formation of Caki-1 cells by amide-linked conjugate of MTX and Dal K-20; assay type: functional, cell-based; conditions: Homo sapiens; in short: as §1
CAKI-1 [4] = experiment: Inhibition of colony formation of Caki-1 cells by hydrazone-linked conjugate (regiospecific coupling) of MTX and Dal K-20; assay type: functional, cell-based; conditions: Homo sapiens; in short: as §1
CAKI-1 [5] = experiment: Inhibition of colony formation of Caki-1 cells by hydrazone-linked conjugate of MTX and Dal K-20; assay type: functional, cell-based; conditions: Homo sapiens; in short: as §1
M21 [6] = experiment: Colony count at 15 ug/mL of amide-linked conjugate of MTX and Dal K-20 in melanoma M21 cells; conditions: Homo sapiens
M21 [7] = experiment: Colony count at 10 ug/mL of amide-linked conjugate of MTX and Dal K-20 in melanoma M21 cells; conditions: Homo sapiens
M21 [8] = experiment: Colony count at 20 ug/mL of amide-linked conjugate of MTX and Dal K-20 in melanoma M21 cells; conditions: Homo sapiens
M21 [9] = experiment: Colony count at 20 ug/mL of hydrazone-linked conjugate of MTX and Dal K-20 in melanoma M21 cells; conditions: Homo sapiens
M21 [10] = experiment: Colony count at 10 ug/mL of hydrazone-linked conjugate of MTX and Dal K-20 in melanoma M21 cells; conditions: Homo sapiens
M21 [11] = experiment: Colony count at 15 ug/mL of hydrazone-linked conjugate of MTX and Dal K-20 in melanoma M21 cells; conditions: Homo sapiens
M21 [12] = experiment: Colony count at 15 ug/mL of amide-linked conjugate (regiospecific coupling) of MTX and Dal K-20 in melanoma M21 cells; conditions: Homo sapiens
M21 [13] = experiment: Colony count at 20 ug/mL of amide-linked conjugate (regiospecific coupling) of MTX and Dal K-20 in melanoma M21 cells; conditions: Homo sapiens
M21 [14] = experiment: Colony count at 10 ug/mL of amide-linked conjugate (regiospecific coupling) of MTX and Dal K-20 in melanoma M21 cells; conditions: Homo sapiens
M21 [15] = experiment: Colony count at 15 ug/mL of hydrazone-linked conjugate (regiospecific coupling) of MTX and Dal K-20 in melanoma M21 cells; conditions: Homo sapiens
M21 [16] = experiment: Colony count at 20 ug/mL of hydrazone-linked conjugate (regiospecific coupling) of MTX and Dal K-20 in melanoma M21 cells; conditions: Homo sapiens
M21 [17] = experiment: Colony count at 10 ug/mL of hydrazone-linked conjugate (regiospecific coupling) of MTX and Dal K-20 in melanoma M21 cells; conditions: Homo sapiens

IC50 (Dihydrofolate reductase): 25.4 µM
SMILES: COC(=O)CCC(NC(=O)c1ccc(N(C)Cc2cnc3nc(N)nc(N)c3n2)cc1)C(=O)O (stereo unspecified)

IC50 (CAKI-1 [1]): 25 µg/mL (≈ 55 µM)
IC50 (CAKI-1 [2]): 3.3 µg/mL (≈ 7.26 µM)
IC50 (CAKI-1 [3]): 4.5 µg/mL (≈ 9.9 µM)
IC50 (CAKI-1 [4]): 3 µg/mL (≈ 6.6 µM)
IC50 (CAKI-1 [5]): 3.4 µg/mL (≈ 7.48 µM)
SMILES: CN(Cc1cnc2nc(N)nc(N)c2n1)c1ccc(C(=O)N[C@@H](CCC(=O)O)C(=O)O)cc1 [METHOTREXATE]
colony count (M21 [6]): 117 colonies/plate
colony count (M21 [7]): 109 colonies/plate
colony count (M21 [8]): 119 colonies/plate
colony count (M21 [9]): 108 colonies/plate
colony count (M21 [10]): 112 colonies/plate
colony count (M21 [11]): 109 colonies/plate
colony count (M21 [12]): 118 colonies/plate
colony count (M21 [13]): 112 colonies/plate
colony count (M21 [14]): 115 colonies/plate
colony count (M21 [15]): 121 colonies/plate
colony count (M21 [16]): 115 colonies/plate
colony count (M21 [17]): 120 colonies/plate

IC50 (Dihydrofolate reductase): 41.2 µM
SMILES: CN(Cc1cnc2nc(N)nc(N)c2n1)c1ccc(C(=O)NC(CCC(=O)NN)C(=O)OC(C)(C)C)cc1 (stereo unspecified)

IC50 (Dihydrofolate reductase): 37.9 µM
SMILES: CN(Cc1cnc2nc(N)nc(N)c2n1)c1ccc(C(=O)NC(CCC(=O)NN)C(=O)NN)cc1 (stereo unspecified)

IC50 (Dihydrofolate reductase): 30.7 µM
SMILES: CN(Cc1cnc2nc(N)nc(N)c2n1)c1ccc(C(=O)NC(CCC(=O)NN)C(=O)O)cc1 (stereo unspecified)
